experiment: Toxicity liver stage against HepG2, at 10uM; assay type: cell-based; set-up: test concentration 10 uM, cell line HepG2-A16-CD81EGFP; details: human, HepG2-A16-CD81EGFP cells; read-out: INHIBITION
Procedure, shortened: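 Uninfected HepG2-A16-CD81EGFP cells, 3 × 10^3 per well, 1536-well, plated on prespotted compound at 10 μM final, parasite-free screening media added to match infected plates; puromycin 10 μM positive, DMSO 0.5% negative; run in parallel with 48 h PbLuc assay at 37 °C, 5% CO2; viability by CellTiter-Glo luminescence, normalized to controls.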

In order of rising cytotoxicity at 10 µM:
1. CN(Cc1ccccn1)C1CC2(CCN(Cc3ccccn3)CC2)C1  -87%
2. O=C(NCC1OCCc2cn(CC3CCOCC3)nc21)c1ccncc1 (stereo unspecified)  -78%
3. Cc1noc([C@H]2C[C@H]3OCC[C@H]3N(Cc3scnc3C)C2)n1  -73.4%
4. O=C(O)c1ccc(N2CCC(Oc3ccc(Cl)cc3)CC2)nc1  -55.6%
5. Cc1nn(-c2ncccn2)c2c1C(c1cnn(C)c1C)SCC(=O)N2 (stereo unspecified)  -46.4%
6. Cc1cc(C2CCCN(CCNS(=O)(=O)c3ccccc3)C2)n[nH]1 (stereo unspecified)  -28.5%
7. COCCNC(=O)C1(Cc2ccccc2-c2ccncc2)CCOCC1  -26.3%
8. CN1CCN(Cc2cn3c(n2)CN(C(=O)N2CCOCC2)CC3)CC1  -18.3%
9. Cc1cc(O)nc(C2CN(CC3(O)CCOCC3)CCO2)n1 (stereo unspecified)  -18.3%
10. CCNc1cc2c(nn1)CCN(C(=O)c1nccnc1N)C2  -16.4%
11. Cc1cc(CNC(=O)c2ccc(C(C)N3CCCCC3)o2)[nH]n1 (stereo unspecified)  -12.6%
12. O=C1CCN(C(=O)c2csc(-c3ccc(C(F)(F)F)cc3)n2)CCN1  -12.3%
13. CCc1nccn1C1CCCN(C(=O)c2ccc3c(c2)OCCO3)C1 (stereo unspecified)  -11.8%
14. CC(=O)N(Cc1ncc(C(C)C)o1)C1CCN(Cc2ccno2)C1 (stereo unspecified)  -11.1%
15. CCCn1ncc2c(C(=O)NC(C)Cn3cccn3)cc(C3CC3)nc21 (stereo unspecified)  -8.97%
16. O=C([C@H]1COC[C@H]2CN(Cc3ccco3)C[C@H]21)N1CCCO1  -8.79%
17. CCN1CC2(CCC1=O)CCN(c1ccc(C(C)=O)cn1)CC2  -8.63%
18. CCC1CCC(CNC(=O)c2c[nH]c(=O)c(Cl)c2)CC1 (stereo unspecified)  -8.46%
19. N#CCCN(Cc1cccnc1)C(=O)c1ccc(OCC2CC2)cc1  -8.17%
20. CCC1CN(CC(=O)NCc2ccco2)CCO1 (stereo unspecified)  -7.66%
21. COc1cc(C)sc1C(=O)NCCNc1ccccc1  -7.64%
22. O=S(=O)(CCCN1CCCCC1Cn1cncn1)c1ccccc1 (stereo unspecified)  -7.42%
23. CCOCCC(=O)N1Cc2cnc(-c3ccccc3)nc2C1  -6.88%
24. O=C(NCc1ccccn1)[C@]12COC[C@H]1CN(C1CCC1)C2  -6.82%
25. O=C(CN1CCC(C(=O)c2cc(F)ccc2F)CC1)NC1CC1  -6.04%
26. Cc1ccc(C)c(OC2CCN(C(=O)NCC(=O)N3CCCC3)CC2)c1  -5.75%
27. CSCC(=O)N1CCCN(Cc2cscn2)CC1  -5.28%
28. CSc1ccsc1C(=O)NC(Cc1ccccc1)C(N)=O (stereo unspecified)  -5.24%
29. O=C(CCn1cccc1)NCc1ccc(CN2CCCCCC2)o1  -5.2%
30. CCS(=O)(=O)N1CCC2(COCc3cnc(N4CCOCC4)nc32)C1 (stereo unspecified)  -4.92%
31. COC[C@@H]1CCC[C@]12CN(Cc1ccco1)CCO2  -4.89%
32. c1ccc(CN2CCC(CNc3ncnc4c3CCNCC4)CC2)cc1  -4.84%
33. c1ccc(CCNC2CCc3ncnn3C2)nc1 (stereo unspecified)  -4.03%
34. CC(C)c1cncnc1-c1cc(F)cc2c1OC(CN)C2 (stereo unspecified)  -4.02%
35. CN(Cc1noc(C2CC2)n1)CC1CCN(CCO)CC1  -3.96%
36. C1CC(CN2CCOCC3(CCN(C4CCOCC4)C3)C2)CCO1 (stereo unspecified)  -3.37%
37. COc1ccc(OC)c(C(O)CNC(=O)Nc2ccc(F)cc2F)c1 (stereo unspecified)  -2.74%
38. COCC1COCCC12CCN(C(=O)Cc1cccc(OC)c1)CC2 (stereo unspecified)  -2.56%
39. O=C(c1cc2c(s1)CCOC2)N1CCCC1Cn1cccn1 (stereo unspecified)  -2.06%
40. CC(C)NC(=O)C1CN(Cc2cccs2)Cc2ccnn2C1 (stereo unspecified)  -1.89%
41. CNC(=O)c1cccnc1NCCOc1ccc(CC#N)cc1  -1.53%
42. CNS(=O)(=O)c1cc(C(=O)NC2COc3ccccc32)cc(C)c1C (stereo unspecified)  -1.51%
43. O=C(CN1CC(c2nc(-c3cccs3)no2)C1)NCC1CCCO1 (stereo unspecified)  -1.47%
44. O=C(c1ccco1)N1C[C@@H]2CN(c3ccccn3)C[C@@H]2C1  -1.27%
45. COc1cccc(NC(=O)CN2CCN(S(C)(=O)=O)CC2)c1  -1%
46. CCCc1nc(C(C)(C)NC(=O)C2CC(=O)N(C3CCCC3)C2)no1 (stereo unspecified)  -0.734%
47. COc1ccc2c(c1)ncn2C[C@]1(O)CCCN2CCCC[C@@H]21  -0.71%
48. CN(C)C(=O)N1CCN(C(=O)C(c2ccccc2F)N(C)C)CC1 (stereo unspecified)  -0.665%
49. CN1CCO[C@@H]2CN(S(=O)(=O)c3ccccc3)CC[C@@H]2C1  -0.461%
50. CCOCc1ncn2c1CN(S(=O)(=O)c1ccc(OC)cc1)CC2  0.199%
51. CC(c1cccnc1)N(C)Cc1ccccn1 (stereo unspecified)  0.423%
52. CC(=O)NC1CCN(c2nc(N)nc3c2CCCC3)C1 (stereo unspecified)  0.452%
53. Cc1ccc(C)c(CN(CC(N)=O)C(C)C)c1  0.477%
54. Cn1cc(NC(=O)c2cccc(C(F)(F)F)c2)c(=O)n(C)c1=O  0.49%
55. CNC(=O)[C@@H]1C[C@H](N)CN1S(=O)(=O)c1cc(Cl)c(Cl)s1  1.27%
56. Cc1nccc(N(C)Cc2ncc(-c3ccccc3C(=O)O)s2)n1  1.31%
57. Cc1nn(C)c2nc(-c3ccccn3)nc(NCCCOC(C)C)c12  1.5%
58. Cc1ncsc1C(=O)NCCNc1ncccn1  1.76%
59. COC(=O)CSCc1noc(-c2ccc(Cl)cc2)n1  1.94%
60. Cn1c(=O)ccn(CC(=O)Nc2cnccc2O)c1=O  2.13%
61. CCc1ncc(CN(CCc2ccccc2)Cc2cccs2)cn1  2.44%
62. O=C1CN(c2cc(-c3ccccc3F)nc3ccnn23)CCCN1  2.77%
63. COc1ccc(-n2ccc(CNCc3cccc(OC)c3)n2)cc1  3.12%
64. Cc1noc(C)c1CN1CCn2cc(CNC(=O)C3CCC3)nc2C1  5.28%
65. O=C(O)C1CN(c2cncc(Cc3ccccc3F)n2)C1  5.7%
66. Cc1ccc(CN2CCC3(CCCN(C(=O)N(C)C)C3)C2)cc1 (stereo unspecified)  6.28%
67. COc1ccc(CN2CC[C@H]3O[C@@H](C(=O)NCC4CC4)CC[C@H]32)cc1  7.31%
68. O=C1CCCN1C1CCCN(CCOc2ccc(F)cc2)C1 (stereo unspecified)  7.62%
69. O=C(NCc1ccco1)[C@H]1C[C@@H]2CCN(c3cccc(F)c3)C[C@H]2O1  8.68%
70. Cc1nnc([C@@H]2C[C@H]3CN(C4CCC4)C[C@H]3O2)[nH]1  8.89%
71. O=C(CCCNC(=O)Nc1ccc(F)cc1)Nc1cn[nH]c1  9.37%
72. COc1c(CNCc2ccc(N3CCOCC3)nc2)c(C)nn1C  9.5%
73. CN1C(=O)CCC12CCCN(C(=O)c1ccncc1F)C2 (stereo unspecified)  11%
74. Cc1ccsc1C(Cc1ccccc1)NC(=O)CNC(=O)C1CC1 (stereo unspecified)  11.6%
75. Cn1cc(-c2ccc(C3CCCCN3Cc3cccnc3)cn2)cn1 (stereo unspecified)  11.6%
76. CSc1nccc(N2CCC3(CCCN(Cc4cccc(C)c4)C3)C2)n1 (stereo unspecified)  12.1%
77. O=C(CSC1=NS(=O)(=O)c2cc(Cl)ccc2N1)c1ccccc1  13.6%
78. O=C(O)CCC(=O)Nc1nn(Cc2ccc(F)cc2)cc1Cl  13.8%
79. O=C(Cc1c[nH]c(=O)[nH]c1=O)N1CCCCC1CCc1cccc(O)c1 (stereo unspecified)  14.5%
80. O=S(=O)(c1cnccc1N1CCN(CCO)CC1)N1CCCCC1  15.7%
81. O=C1CCC2(CCN(Cc3cc(F)ccc3Cl)CC2)CN1C1CCCC1  53.1%
